NF-kB neuron act: raises NF-kB expression in human neuronal cells; NF-kB reporter expression; stronger effect = higher value; fold change at 12.5 µM; 190,000 compounds, 1.6% hits; in the data active = fold change above about 3.3
APP 5'UTR act: APP 5'UTR luciferase reporter activation; SH-SY5Y APP 5'UTR luciferase reporter, luminescence; zero percent = DMSO vehicle wells; 190,000 compounds, 1% hits; activation, % at 2 µM; AID 1276;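 active = activation above a set limit, based on mean plus 3 SD of controls, cut at about 140% in these data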
STAT3 blocker: reduces IL-6 driven STAT3 reporter signal. 190,000 compounds, 0.89% hits. inhibition, % at 5.5 µM. U3A cells, IL-6 STAT3-luciferase reporter, luminescence; host cell line lacks STAT1;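 active = inhibition above the mean inhibition across all screened compounds plus 3 SD, cut at about 44% in these data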;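 note: 0% = DMSO only wells and 100% = 100 µM nifuroxazide control wells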
STAT3 activator: activators of IL-6 induced STAT3 signaling; U3A cells, IL-6 STAT3-luciferase reporter, luminescence; 100% = signal with IL-6 EC80 alone; activation (% of control), % at 5.6 µM; 190,000 compounds, 0.91% hits; AID 871;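 active = activation above the screen-wide mean of compound activation plus 3 SD, cut at about 130% in these data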;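 note: 0% = background luminescence of wells with medium and substrate only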
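System – human U3A cells carrying STAT3-luciferase construct · Probe or stimulus – Interleukin-6, 33 ng/mL · Schedule – compound 1 h, then IL-6 6 h at 37 °C · Signal – luminescence from STAT3-driven luciferase reporter · Evaluation – percent of IL-6-only median luminescence · Benchmarks – IL-6-only high control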
STAT1 inh: STAT1 signaling inhibition. inhibition, % at 5.5 µM. 200,000 compounds, 0.35% hits. NIH 3T3 STAT1-luciferase reporter, IFN-gamma, luminescence. AID 920;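 active = inhibition above a set limit, the mean inhibition across all tested compounds plus 3 SD, cut at about 34% in these data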;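 note: 0% = IFN-gamma with DMSO and 100% = IFN-gamma with 300 µM nifuroxazide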
STAT1 act: STAT1 signaling activation; activation (% of control), % at 5.5 µM; 200,000 compounds, 2.6% hits; NIH 3T3 STAT1-luciferase reporter, IFN-gamma, luminescence; 100% = IFN-gamma alone, no compound;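 active = activation above the screen-wide mean activation plus 3 SD, cut at about 130% in these data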;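 note: raw ratio to IFN-gamma control signal so 100% means no change and 0% no light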
An asterisk follows results filed as active; . = not tested or not shown. The list is not random: actives were taken first. Their share in the collection is about 5.1%.

SMILES	NF-kB neuron act	APP 5'UTR act	STAT3 blocker	STAT3 activator	STAT1 inh	STAT1 act
COCCNC(=O)C1CCN(S(=O)(=O)c2ccccc2)CC1	1.13	-2.3	11.4	98.6	0.6	99.5
c1ccc(C2=NNC(=NCc3ccc4c(c3)OCO4)SC2)cc1	1.26	5.1	-12.1	116.2	-3.0	102.7
CCn1c(O)c(N=NC(=O)c2cccs2)c2ccccc21	0.93	5.0	5.8	95.7	-25.4	124.5
Brc1ccccc1OCCOc1cccc2cccnc12	1.45	0.3	3.5	97.8	-21.4	119.2
CCOc1ccc(NC(=O)CN(C)CC(=O)Nc2ccccc2SC)cc1OCC	1.25	-12.2	-14.0	111.6	-8.9	108.1
c1ccc(-c2cc3n(c2)CCc2ccccc2-3)cc1	2.89	47.7	-105.5	190.8*	-42.5	130.0*
CN(C)CCNC(=O)c1sc2cccc(F)c2c1Cl	1.27	-18.1	13.4	95.0	-4.2	102.6
O=C(Nc1cnc2sccn2c1=O)c1ccccc1Cl	2.36	73.8	17.9	86.4	-42.7	139.7*
O=C(Nc1ccc(Cl)cc1)c1ccc(OCC2CCCO2)cc1 (configuration not stated)	2.39	120.7	16.4	88.5	-39.9	137.0*
Fc1ccccc1NC(=S)N(CCCN1CCOCC1)Cc1cccnc1	1.11	-8.4	6.4	95.3	5.9	95.1
CC(=O)Nc1cccc(C(=O)OCC(=O)c2ccccc2Cl)c1	2.24	29.4	10.2	96.0	-30.4	128.4
COc1ccc(C(=O)Cn2nnc(-c3ccccc3F)n2)cc1	1.55	24.9	5.5	97.5	-2.5	102.3
CNc1nc(-c2ccccn2)nnc1-c1ccccc1	13.2*	-11.2	2.8	101.5	-2.1	101.9
COCCOCCn1c(/C=C/c2ccccc2)nc2ccccc21	5.95*	166.1*	30.9	77.9	-41.9	135.1*
COc1ccc(C(=O)Oc2cc(/C=N/NC(N)=S)ccc2OC)cc1	1.17	-15.8	9.9	95.9	-4.2	103.8
CCn1cnc2c(oc3ccccc32)c1=O	1.49	2.0	-2.0	102.2	0.8	99.9
CC1CC(=O)N(C)c2cc([N+](=O)[O-])ccc2N1 (configuration not stated)	1.43	12.4	21.2	85.9	22.3	80.3
COc1ccc(N(CCCN2C(=O)c3cccc4cccc(c34)C2=O)C(=O)c2cccnc2)cc1	0.8	31.2	-10.2	109.7	1.8	97.0
CCS(=O)(=O)N1Cc2ccccc2CC1C(=O)Nc1nc2ccccc2[nH]1 (configuration not stated)	0.86	181.9*	-10.0	114.2	-20.5	117.9
Cc1ccc(C2=Nc3ccccc3N=C(C(Cl)Cl)C2)cc1	3.99*	109.3	21.4	83.8	8.6	91.1
COC(=O)CCCn1c(C)cc(C(=O)CCl)c1C	3.63*	-15.5	13.7	92.9	14.3	86.5
COc1ccc(C)cc1NC(=O)c1cnc2scc(C)n2c1=O	1.09	2.1	10.6	90.7	-5.2	102.1
CC(=O)c1c(C)[nH]c(C(=O)CSc2nnc(N)s2)c1C	1.13	2.0	3.4	103.0	-2.4	100.9
Cc1ccc(C(=O)NCCSC(C)(C)C)cc1	4.13*	125.0	21.9	85.7	-31.0	128.3
CC1(C)CC(=O)C2=C(C1)OC1=C(C(=O)CC(C)(C)C1)C2c1ccc(O)cc1O	6.18*	-41.4	5.4	99.0	-15.6	114.2
SMILES	NF-kB neuron act	APP 5'UTR act	STAT3 blocker	STAT3 activator	STAT1 inh	STAT1 act
O=C(NCc1ccco1)c1ccc2ccccc2c1	1.35	86.2	14.9	90.3	-37.0	133.6*
CCCCn1c(N)c(N(CCC(C)C)C(=O)COC(=O)c2ccco2)c(=O)[nH]c1=O	1.03	3.2	3.8	100.5	3.1	98.4
CCC(=O)Nc1ccc(-c2cc3ccccc3oc2=O)cc1	2.65	-17.0	19.2	88.0	-48.0	143.1*
COc1ccc2oc(C(=O)C3CC3)c(N)c2c1	2.63	83.2	5.4	103.0	-43.9	140.0*
Cc1ccc(S(=O)(=O)N(C)Cc2ccc(C(=O)N/N=C/c3ccc(OC(F)F)cc3OC(F)F)cc2)cc1	0.88	6.0	29.9	74.7	2.1	98.2
CCOC(=O)c1cnc2c(-c3ccccc3)c(C)nn2c1N	1.43	-6.4	11.0	90.8	-15.2	112.8
N/C(=N\OC(=O)c1ccc2ccccc2c1)c1ccncc1	1.16	149.2*	14.8	89.3	-54.1	147.8*
Cc1ccc2nc(SCC(=O)Nc3ccc(F)c([N+](=O)[O-])c3)[nH]c2c1	1.08	1.7	0.5	98.3	6.6	94.0
O=C(N1CCCC1)C(F)(F)Oc1ccc(F)cc1	0.88	20.2	9.1	96.3	-7.1	103.7
CCOC(=O)c1c(C)[nH]c(C(=O)Nc2ccc(NC(C)=O)cc2)c1C	0.94	-13.0	28.3	79.6	16.8	85.6
Cc1ccc(-n2cc(CN3CCC(O)(c4ccccn4)CC3)c(-c3ccc(F)cc3)n2)cc1	1.66	-7.0	1.1	103.7	-7.7	105.8
CCOC(=O)c1c(C)n(C)c2cc(CN(C)C)c(O)c(S(=O)(=O)c3ccccc3)c12	1.05	-7.1	3.7	98.6	8.4	90.8
CSc1ccccc1NC(=O)C(=O)c1c[nH]c2ccccc12	1.53	34.1	-26.5	129.5	-56.8	148.6*
COc1ccc(Cc2nnc(-c3ccccc3)o2)cc1	1.49	14.5	9.9	101.7	-24.0	121.1
O=C(CSc1cccc[n+]1[O-])CSc1cccc[n+]1[O-]	4.86*	-0.9	10.3	95.3	5.2	92.6
Clc1ccccc1Cc1noc(CN2CCCCC2CCc2ccccn2)n1 (configuration not stated)	1.15	-3.9	10.9	94.8	4.8	94.1
c1ccc(CN=C2NN=C(c3ccccc3)CS2)cc1	1.91	18.9	-11.4	111.5	-42.2	138.5*
CCOC(=O)c1c(C)[nH]c(C(=O)COC(=O)CNC(=O)c2ccccc2Cl)c1C	2.53	37.2	-14.6	110.9	-35.6	132.5*
CCOc1ccc(/C=N/n2c(SC)nnc(C(C)(C)C)c2=O)cc1	1.1	-2.5	15.8	89.5	8.4	92.3
COc1ccccc1C1=NC(c2ccc(C)cc2)N=C1C (configuration not stated)	2.15	38.1	-4.6	107.2	-38.4	135.3*
COc1ccc(C2CC(c3cccs3)=NN2S(=O)(=O)c2ccc(C)cc2)cc1 (configuration not stated)	.	8.6	9.8	99.4	6.5	91.0
O=C1CCCC2=C1C(c1ccc(O)cc1)c1c(ccc3ccccc13)N2 (configuration not stated)	0.89	202.5*	-6.1	107.0	-1.2	100.5
CCN(c1ccccc1)c1ncnc2c1cnn2-c1ccccc1	1.26	40.8	-7.4	113.9	-34.2	131.0*
COc1ccc(C(=O)NCCSc2ccccc2)cc1OC	2.05	46.2	-15.1	117.5	-39.2	134.1*
O=C(Nc1nccs1)C(=O)c1c[nH]c2ccccc12	2.63	50.4	-32.8	136.3*	-35.8	132.9*
O=C(c1cnn(-c2ccccc2)c1)c1ccccc1O	9.48*	183.5*	35.6	71.9	-19.6	117.8
